Source: ChEMBL document CHEMBL3286267, “Discovery of MK-4409, a Novel Oxazole FAAH Inhibitor for the Treatment of Inflammatory and Neuropathic Pain” (ACS Med Chem Lett, 2014)
Values after ≈ are worked out from the molar mass of the structure shown. Active and inactive are the calls of the source. The calls are words filed in the database; no cut-off is given here.

Experiments:
[1] = Clearance in rat at 1 mg/kg, iv and 1 to 2 mg/kg, po; format: ADME, organism-based; conditions: in vivo
Outline: (§1)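 Rat PK given 1 mg/kg iv in DMSO/PEG400/H2O 20/60/20 and 2 mg/kg po in either Imwitor/Tween 1/1 or PEG400/Tween80/H2O 40/10/50. Half-life, clearance, volume of distribution, dose-normalized AUC (AUCN) and oral bioavailability were derived.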

[2] = Solubility in fasted state simulated intestinal fluid; format: ADME
[3] = Volume of distribution at steady state in rat at 1 mg/kg, iv and 1 to 2 mg/kg, po; format: ADME, organism-based; conditions: in vivo, read-out: Vdss; outline: as §1
[4] = Half life in rat at 1 mg/kg, iv and 1 to 2 mg/kg, po; format: ADME, organism-based; conditions: in vivo; outline: as §1
[5] = target: T1, Fatty-acid amide hydrolase 1 (Rattus norvegicus, UniProt P97612); test: Inhibition of rat FAAH lysate using AMCAA as substrate by fluorescence assay
T1 sequence (P97612 whole entry): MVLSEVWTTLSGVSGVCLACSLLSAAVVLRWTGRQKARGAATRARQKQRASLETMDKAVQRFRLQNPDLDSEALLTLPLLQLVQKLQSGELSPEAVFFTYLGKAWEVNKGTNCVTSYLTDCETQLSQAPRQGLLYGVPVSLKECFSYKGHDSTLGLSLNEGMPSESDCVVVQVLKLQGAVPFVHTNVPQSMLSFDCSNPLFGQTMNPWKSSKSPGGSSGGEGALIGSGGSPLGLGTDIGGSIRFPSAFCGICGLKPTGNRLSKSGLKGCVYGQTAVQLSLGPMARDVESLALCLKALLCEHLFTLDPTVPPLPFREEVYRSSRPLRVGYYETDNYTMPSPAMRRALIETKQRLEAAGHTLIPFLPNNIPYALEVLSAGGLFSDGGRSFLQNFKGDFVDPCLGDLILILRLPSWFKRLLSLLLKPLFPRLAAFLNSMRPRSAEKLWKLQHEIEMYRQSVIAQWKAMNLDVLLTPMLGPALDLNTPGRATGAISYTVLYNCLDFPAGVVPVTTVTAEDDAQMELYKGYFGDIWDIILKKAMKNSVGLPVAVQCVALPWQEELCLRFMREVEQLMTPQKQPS
Outline: (§2)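 In vitro assays, with values reported as the average of at least three duplicates.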

[6] = Inhibition of human vesicular monoamine transporter; outline: as §2
[7] = target: Voltage-gated inwardly rectifying potassium channel KCNH2 (Homo sapiens, UniProt Q12809); test: Displacement of [35S]MK-499 from human ERG
Outline: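 hERG K+ channel binding assay measuring displacement of the radiolabelled channel blocker [35S]MK-499. Values are averages of at least three duplicates.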

Rattus norvegicus [8] = test: Dose normalized AUC in rat at 1 mg/kg, iv and 1 to 2 mg/kg, po; format: ADME, organism-based; conditions: in vivo; outline: as §1
[9] = Bioavailability in rat at 1 mg/kg, iv and 1 to 2 mg/kg, po; format: ADME, organism-based; conditions: in vivo; outline: as §1
[10] = target: T2, Fatty-acid amide hydrolase 1 (Homo sapiens, UniProt O00519); test: Inhibition of human FAAH lysate using AMCAA as substrate by fluorescence assay; outline: as §2
T2 sequence (O00519 whole entry): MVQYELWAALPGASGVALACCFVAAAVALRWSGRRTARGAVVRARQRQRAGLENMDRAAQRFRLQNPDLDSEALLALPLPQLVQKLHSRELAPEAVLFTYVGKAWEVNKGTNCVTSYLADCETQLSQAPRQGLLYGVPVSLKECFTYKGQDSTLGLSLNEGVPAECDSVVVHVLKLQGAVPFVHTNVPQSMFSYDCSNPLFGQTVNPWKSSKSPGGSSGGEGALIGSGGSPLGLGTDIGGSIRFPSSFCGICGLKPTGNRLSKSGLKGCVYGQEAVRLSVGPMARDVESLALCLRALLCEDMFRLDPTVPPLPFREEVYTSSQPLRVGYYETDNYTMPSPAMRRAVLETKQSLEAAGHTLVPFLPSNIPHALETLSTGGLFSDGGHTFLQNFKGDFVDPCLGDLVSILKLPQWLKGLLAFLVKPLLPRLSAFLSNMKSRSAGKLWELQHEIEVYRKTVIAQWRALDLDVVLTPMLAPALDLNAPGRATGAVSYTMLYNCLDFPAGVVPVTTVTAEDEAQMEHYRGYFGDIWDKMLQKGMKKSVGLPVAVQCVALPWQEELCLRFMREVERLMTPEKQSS

Rattus norvegicus [11] = test: Analgesic activity in Sprague-Dawley rat complete Freund's adjuvant-induced inflammatory pain model assessed as reversal of mechanical allodynia at 10 mg/kg, po single dose measured after 1 hr; format: functional
Outline: (§3)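 Inflammatory pain induced in rats by intraplantar injection of complete Freund's adjuvant into the hind paw. Mechanical allodynia was assessed at 1 and 3 h after a single oral dose. For each rat, percent reversal = (postdose – predose)/(preinjury – predose), averaged over n = 6.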

Rattus norvegicus [12] = test: Analgesic activity in Sprague-Dawley rat complete Freund's adjuvant-induced inflammatory pain model assessed as reversal of mechanical allodynia at 10 mg/kg, po single dose measured after 3 hrs; format: functional; outline: as §3
[13] = Half life in rat at 1 mg/kg, iv and 2 mg/kg, po; format: ADME, organism-based; conditions: in vivo; outline: as §1
Rattus norvegicus [14] = test: Analgesic activity in Sprague-Dawley rat complete Freund's adjuvant-induced inflammatory pain model assessed as reversal of mechanical allodynia at 30 mg/kg, po single dose measured after 3 hrs; format: functional; outline: as §3
[15] = Volume of distribution at steady state in rat at 1 mg/kg, iv and 2 mg/kg, po; format: ADME, organism-based; conditions: in vivo, read-out: Vdss; outline: as §1
[16] = Bioavailability in rat at 1 mg/kg, iv and 2 mg/kg, po; format: ADME, organism-based; conditions: in vivo; outline: as §1
Rattus norvegicus [17] = test: Dose normalized AUC in rat at 1 mg/kg, iv and 2 mg/kg, po; format: ADME, organism-based; conditions: in vivo; outline: as §1
Rattus norvegicus [18] = test: Analgesic activity in Sprague-Dawley rat complete Freund's adjuvant-induced inflammatory pain model assessed as reversal of mechanical allodynia at 30 mg/kg, po single dose measured after 1 hr; format: functional; outline: as §3
[19] = Clearance in rat at 1 mg/kg, iv and 2 mg/kg, po; format: ADME, organism-based; conditions: in vivo; outline: as §1
Rattus norvegicus [20] = test: Antiallodynic activity in Harlan rat spinal nerve ligation model of neuropathic pain assessed as reversal of allodynia at 21 mg/kg, po; format: functional, organism-based; parameters: dose 21 mg/kg
Outline: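 Rat spinal nerve ligation model of neuropathic pain, scored as percent reversal of allodynia after dosing. A rota-rod test run alongside served as a counterscreen for motor impairment.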

Chain of Voltage-gated inwardly rectifying potassium channel KCNH2 (Q12809 whole entry): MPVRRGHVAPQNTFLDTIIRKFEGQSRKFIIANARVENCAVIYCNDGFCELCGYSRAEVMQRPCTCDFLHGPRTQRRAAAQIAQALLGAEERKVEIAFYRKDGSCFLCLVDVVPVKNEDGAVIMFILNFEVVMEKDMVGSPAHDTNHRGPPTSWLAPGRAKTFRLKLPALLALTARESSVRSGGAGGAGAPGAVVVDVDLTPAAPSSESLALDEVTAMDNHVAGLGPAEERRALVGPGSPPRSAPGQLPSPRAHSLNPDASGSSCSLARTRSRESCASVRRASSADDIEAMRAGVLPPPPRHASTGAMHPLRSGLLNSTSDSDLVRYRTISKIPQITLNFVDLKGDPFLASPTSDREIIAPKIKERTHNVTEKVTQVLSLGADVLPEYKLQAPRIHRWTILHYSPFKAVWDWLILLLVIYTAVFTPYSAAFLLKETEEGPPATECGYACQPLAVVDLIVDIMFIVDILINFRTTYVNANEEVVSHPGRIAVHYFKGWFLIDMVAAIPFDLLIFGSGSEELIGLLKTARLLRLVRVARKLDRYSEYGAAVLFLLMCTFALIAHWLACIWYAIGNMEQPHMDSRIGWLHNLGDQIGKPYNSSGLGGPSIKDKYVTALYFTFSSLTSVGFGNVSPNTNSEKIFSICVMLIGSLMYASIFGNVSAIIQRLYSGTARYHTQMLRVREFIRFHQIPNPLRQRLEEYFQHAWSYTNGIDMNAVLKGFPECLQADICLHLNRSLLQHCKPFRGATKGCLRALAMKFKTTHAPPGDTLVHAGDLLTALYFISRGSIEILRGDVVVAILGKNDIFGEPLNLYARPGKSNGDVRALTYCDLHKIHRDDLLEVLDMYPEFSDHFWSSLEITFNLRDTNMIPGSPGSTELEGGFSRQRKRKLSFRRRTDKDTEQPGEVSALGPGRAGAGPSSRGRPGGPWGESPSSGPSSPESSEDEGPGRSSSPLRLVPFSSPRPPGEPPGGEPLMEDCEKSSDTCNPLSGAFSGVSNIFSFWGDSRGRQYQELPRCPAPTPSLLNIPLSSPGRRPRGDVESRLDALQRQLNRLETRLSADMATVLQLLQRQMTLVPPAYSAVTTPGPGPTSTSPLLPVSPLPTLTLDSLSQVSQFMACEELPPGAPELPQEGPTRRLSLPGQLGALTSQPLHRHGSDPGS

Row | SMILES | solubility [2] | IC50 [5] | EC50 [6] | Ki [7] | IC50 [10] | also measured
1 | CS(=O)(=O)c1ccc(-c2nn(-c3ccc(F)cc3)cc2Sc2ccc(Cl)cc2)cc1 | 3 µg/mL (≈ 6.54 µM) | 6 nM | 363 nM | 637 nM | – | clearance [1]: 34 mL/min/kg; Vd [3]: 8.4 L/kg; half-life [4]: 1.79 h; AUC/dose (Rattus norvegicus [8]): 1.06 µM·kg·h/mg; bioavailability [9]: 100%
2 | Clc1ccc(Sc2c[nH]nc2-c2ccc3c(c2)OCCO3)cc1 | – | 125 nM | – | 1540 nM | 119 nM | –
3 | CS(=O)(=O)c1ccc(-c2nc(-c3ccc(F)cc3)oc2Sc2ccc(Cl)cn2)cc1 | – | 21 nM | 14000 nM | 2500 nM | – | Activity (Rattus norvegicus [11]): 46%; Activity (Rattus norvegicus [12]): 44%
4 | Clc1ccc(Sc2cn(-c3cccnc3)nc2-c2ccc(-c3ncon3)cc2)cc1 | 27 µg/mL (≈ 62.5 µM) | 4.8 nM | 137 nM | 5210 nM | 13 nM | half-life [13]: 2.57 h; Activity (Rattus norvegicus [14]): 62%; Vd [15]: 7.8 L/kg; bioavailability [16]: 35%; AUC/dose (Rattus norvegicus [17]): 0.39 µM·kg·h/mg; Activity (Rattus norvegicus [18]): 49%; clearance [19]: 34 mL/min/kg
5 | NC(=O)c1cccc(-c2cccc(OC(=O)NC3CCCCC3)c2)c1 | – | – | – | – | – | Activity (Rattus norvegicus [20]): Active
